From ChEMBL document CHEMBL1268835, “Property based optimization of δ-lactam HDAC inhibitors for metabolic stability” (Bioorg Med Chem Lett, 2010)

Tests used:
MDA-MB-231 = assay: Growth inhibition of human MDA-MB-231 cells; type: functional, cell-based
PC-3 = assay: Growth inhibition of human PC3 cells; type: functional, cell-based
NUGC-3 = assay: Growth inhibition of human NUGC3 cells; type: functional
NCI-H23 = assay: Growth inhibition of human NCI-H23 cells; type: functional
HCT-15 = assay: Growth inhibition of human HCT15 cells; type: functional
ACHN = assay: Growth inhibition of human ACHN cells; type: functional
[1] = Metabolic stability of the compound in ICR mouse liver microsome assessed as compound remaining at 1 uM; type: ADME; details: liver microsomes, read-out: Stability
Outline: (§1)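 Test compounds were incubated at 37 °C with ICR mouse liver microsomes, with NADPH, without NADPH, and in buffer alone. Read-out is % parent remaining. The screen used 1 mg protein/ml for 30 min. A separate run used female ICR microsomes at 0.5 mg protein/mL for 60 min with 1 µM compound.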

[2] = Oral bioavailability in BALB/c mouse at 20 mg/kg; type: ADME, organism-based; details: in vivo
Outline: (§2)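 Balb/c mice were dosed intravenously or orally. Parameters come from noncompartmental analysis of mean plasma concentration–time profiles from three animals. Intravenous AUC was taken from 0 to infinity and oral AUC from 0 to 5 h. Oral bioavailability (F) is expressed as %.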

[3] = Metabolic stability of the compound in ICR mouse liver microsome assessed as compound remaining at 1 uM in presence of buffer; type: ADME; details: liver microsomes, read-out: Stability; outline: as §1
[4] = Cmax in BALB/c mouse at 20 mg/kg, po; type: ADME, organism-based; design: dose 20 mg/kg, route oral; details: in vivo; outline: as §2
[5] = Apparent permeability across human Caco-2 cells; type: ADME, cell-based
[6] = Metabolic stability of the compound in ICR mouse liver microsome assessed as compound remaining at 1 uM in presence of NADPH; type: ADME; details: liver microsomes, read-out: Stability; outline: as §1
[7] = Tmax in BALB/c mouse at 20 mg/kg, po; type: ADME, organism-based; design: dose 20 mg/kg, route oral; details: in vivo; outline: as §2
[8] = AUC (0 to infinity) in BALB/c mouse at 5 mg/kg, iv; type: ADME, organism-based; design: time infinity, dose 5 mg/kg, route intravenous; details: plasma; outline: as §2
[9] = Clearance in BALB/c mouse at 5 mg/kg, iv; type: ADME, organism-based; design: dose 5 mg/kg, route intravenous; details: in vivo; outline: as §2
[10] = Half life in BALB/c mouse at 5 mg/kg, iv; type: ADME, organism-based; design: dose 5 mg/kg, route intravenous; details: in vivo; outline: as §2
[11] = Half life in BALB/c mouse at 20 mg/kg, po; type: ADME, organism-based; design: dose 20 mg/kg, route oral; details: in vivo; outline: as §2
[12] = (§3) Volume of distribution at steady state in BALB/c mouse at 5 mg/kg, iv; type: ADME, organism-based; design: dose 5 mg/kg, route intravenous; details: BALB/c, in vivo, read-out: Vdss; outline: as §2
[13] = AUC (0 to 5 hrs) in BALB/c mouse at 20 mg/kg, po; type: ADME, organism-based; design: dose 20 mg/kg, route oral; details: plasma; outline: as §2
Mus musculus [14] = assay: Clearance in BALB/c mouse at 10 mg/kg, iv; details: in vivo
Mus musculus [15] = assay: Half life in BALB/c mouse at 10 mg/kg, iv; details: in vivo
Mus musculus [16] = assay: as §3; type: ADME, organism-based; design: dose 5 mg/kg, route intravenous; details: in vivo; outline: as §2

Compound	GI50 (MDA-MB-231) [nM]	GI50 (PC-3) [nM]	GI50 (NUGC-3) [nM]	GI50 (NCI-H23) [nM]	GI50 (HCT-15) [nM]	GI50 (ACHN) [nM]	remaining at 1 µM [1] [%]	remaining at 1 µM [6] [%]	other results
O=C(CCC1=CCCN(CCc2ccccc2Cl)C1=O)NO	3910	7250	5930	6500	4210	8710			
COc1cccc(CCN2CCC=C(CCC(=O)NO)C2=O)c1	3030	4840	4260	7060	3960	7600			
O=C(CCC1=CCCN(CCc2cccc(C(F)(F)F)c2)C1=O)NO	1900	2470	1700	3970	2350	2640			
O=C(CCC1=CCCN(CCCCc2ccccc2)C1=O)NO	2030	3250	3190	5990	5400	1890	8.5	8.7	bioavailability [2]: 1%; remaining at 1 µM [3]: 97.3%; Cmax [4]: 197 ng/mL; Papp [5]: 23.9 ×10⁻⁶ cm/s; Tmax [7]: 15 min; AUC(0-inf) [8]: 1670 ng·h/mL; clearance [9]: 49.8 mL/min/kg; half-life [10]: 77.4 min; half-life [11]: 9 min; Vd [12]: 0.27 L/kg; AUC(0-t) at 4 h [13]: 64.4 ng·h/mL
COCCc1ccc(OCC(O)CNC(C)C)cc1 (stereo unspecified) [METOPROLOL]									Papp [5]: 29.6 ×10⁻⁶ cm/s
CNC(=C[N+](=O)[O-])NCCSCc1ccc(CN(C)C)o1 [RANITIDINE]									Papp [5]: 1.5 ×10⁻⁶ cm/s
O=C(CCC1=CCCN(CCc2ccc3ccccc3c2)C1=O)NO	270	390	360	430	310	380			
O=C(CCC1=CCCN(CCCc2ccc3ccccc3c2Br)C1=O)NO	560	300	790	490	530	460			
O=C(CCC1=CCCN(CCc2ccc(Br)cc2)C1=O)NO	1870	3410			870		56.6	29.6	remaining at 1 µM [3]: 104%
O=C1CC2(CCCC2)CC(=O)N1CCCCN1CCN(c2ncccn2)CC1 [BUSPIRONE]							96.6	0.3	remaining at 1 µM [3]: 106%
O=C(CCC1=CCCN(CCc2ccc([N+](=O)[O-])cc2)C1=O)NO	> 10000	> 10000	> 10000	> 10000	> 10000	> 10000			
CC(C)(C)c1ccc(CCN2CCC=C(CCC(=O)NO)C2=O)cc1	1130	500	1100	990	520	2270			
CC(C)(C)c1ccc(CN2CCC=C(CCC(=O)NO)C2=O)cc1	2840	5190			2940	3000			
O=C(CCC1=CCCN(Cc2cccc(Cl)c2)C1=O)NO	3580	4650	3920	2960	6220	4480	40.3	31.3	remaining at 1 µM [3]: 103%
N#Cc1ccc(CN2CCC=C(CCC(=O)NO)C2=O)cc1	8170	> 10000			> 10000				
CC(C)(C)c1ccc(CCCN2CCC=C(CCC(=O)NO)C2=O)cc1	> 10000	1130	2810	2000	1660	1720	8	3.3	remaining at 1 µM [3]: 103%
Cc1ccc(CCCCN2CCC=C(CCC(=O)NO)C2=O)cc1	3050	2530	2130	2790	2940	2490	5.7	4	remaining at 1 µM [3]: 99.3%
O=C(CCC1=CCCN(CCc2cccc(Br)c2)C1=O)NO	870	810	820	1830	1250	300			
O=C(CCC1=CCCN(CCCCc2ccc(Cl)cc2)C1=O)NO	2560	4150	1790	2880	3300	2460			
O=C(CCC1=CCCN(CCc2ccccc2F)C1=O)NO	3020	7070	3780	6090	3600	4470	52.7	45.3	remaining at 1 µM [3]: 104%
Cc1ccc(CCN2CCC=C(CCC(=O)NO)C2=O)cc1	2840	6340	3570	5560	4000	4550			
O=C(CCC1=CCCN(Cc2ccc(Br)cc2F)C1=O)NO	3120	5810			5370		55	31.7	CL (Mus musculus [14]): 65 mL/min/kg; bioavailability [2]: 14.1%; remaining at 1 µM [3]: 102%; Cmax [4]: 1390 ng/mL; t1/2 (Mus musculus [15]): 372 min; Tmax [7]: 15 min; AUC(0-inf) [8]: 2590 ng·h/mL; Vdss (Mus musculus [16]): 0.8 L/kg; AUC(0-t) at 4 h [13]: 732 ng·h/mL
Cc1cccc(CCN2CCC=C(CCC(=O)NO)C2=O)c1	4040	> 10000			4410				
O=C(CCC1=CCCN(CCc2ccc(Cl)cc2)C1=O)NO	920	1510	1060	2120	1660	1280			
O=C(CCC1=CCCN(CCc2ccc(C(F)(F)F)cc2)C1=O)NO	1810	4820			1700				
N#Cc1cccc(CN2CCC=C(CCC(=O)NO)C2=O)c1	4180	8480			> 10000				
CN(C)CCCN1c2ccccc2Sc2ccc(Cl)cc21 [CHLORPROMAZINE]							86.8	1.2	
O=C(CCC1=CCCN(CCCCc2ccc(Br)cc2)C1=O)NO	3540	4810	2010	2730	3190	2390			
O=C(CCC1=CCCN(CCCCc2ccc(F)cc2)C1=O)NO	> 10000	> 10000	9020	> 10000	> 10000	9530			
